# In article PMC6531791 (Molecular Metabolism, 2019):
# Columns and labels:
# Format in all cases: in vivo, mouse
# [1] = Accelerating rotarod test, MPTP model; details: WT mice; MPTP after saline, ghrelin or Dln101 pre-treatment; vehicle = 88.9 ± 6.4; mean ± SEM, n = 5–11 per group
# [2] = tested on: microglia in SN; assay: Microglia immunostaining with IBA-1 antibody in SN; details: after MPTP exposure, with or without Dln101 pre-treatment
# Outline: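 Sections were blocked in 5% normal goat serum, 1% BSA, 0.1% glycine and 0.1% L-lysine. Rabbit polyclonal anti-IBA-1 (1:3000) was applied overnight at 4 °C, then a biotinylated secondary with ABC/DAB or avidin-Alexa 488. TH was co-stained.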
# [3] = tested on: SN DA neuron mitochondria; assay: Electron microscopy analysis of mitochondrial morphology in SN DA neurons; details: for Mitochondrial average area in SN DA cells / Mitochondrial cytoplasmic coverage: WT mice; for Mitochondrial average area in SN DA cells: vehicle = 0.143 ± 0.004, n = 102–473 per group; for Mitochondrial cytoplasmic coverage: vehicle = 9.94% ± 1.1; for average mitochondrial area in SN DA cells / mitochondrial coverage of cytoplasmic area / mitochondrial units per cell: iCre-DAT MFN2KO animals; for average mitochondrial area in SN DA cells: untreated KO = 0.163 ± 0.005; for mitochondrial coverage of cytoplasmic area: untreated KO = 9.35% ± 0.56; for mitochondrial units per cell: untreated KO = 80 ± 12
# Outline: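 Mice got test peptide (15 nmoles) or saline s.c. daily for 10 days, 15 min before dark onset. […] Perfusion: ice-cold saline, then 4% PFA/15% picric acid/0.1% glutaraldehyde in 0.1M PB. Sections were freeze-thawed and immunolabelled. Mitochondria required visible cristae and a double membrane. Coverage = summed mitochondrial area / (cell − nucleus area), %.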
# [4] = tested on: SN DA neurons (TH+); assay: In situ detection of ROS with dihydroethidium; details: following MPTP exposure, with or without Dln101 pre-treatment; n = 4–6 per group
# Outline: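 Dihydroethidium, 200 μl of a 1 mg/ml stock in 1% DMSO, was injected into the tail vein. Mice were perfused 3 h later. Midbrain sections were co-immunostained for TH. DHE fluorescence intensity was quantified in TH+ cells, n = 4–6 per group.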
# [5] = 1 day after MPTP (15 mg/kg), alone or after Dln101 pre-treatment
structure (smiles),measurement,setting,value
"CN1CC=C(c2ccccc2)CC1 [MPTP, 1-methyl-4-phenyl-1,2,5,6 tetrahydropyridine]",Latency to fall from the rotarod,[1],51.0 ± 5.0 s
same,microglial morphology / activation in SN (IBA1 immunostaining),[2],microglial activation
same,Mitochondrial average area in SN DA cells,[3]; 4 h after MPTP (15 mg/kg),0.112 ± 0.006 μm^2
same,Mitochondrial cytoplasmic coverage,[3]; 4 h after MPTP (15 mg/kg),8.66% ± 0.68
same,Mitochondrial average area in SN DA cells,[3]; [5],0.176 ± 0.006 μm^2
same,Mitochondrial cytoplasmic coverage,[3]; [5],6.144% ± 0.51
same,average mitochondrial area in SN DA cells,"[3]; 4h after MPTP, n = 421–1456",0.179 ± 0.004
same,mitochondrial coverage of cytoplasmic area,[3]; 4h after MPTP,10.22 ± 0.69%
same,mitochondrial units per cell,[3]; 4h after MPTP,52 ± 6
same,average mitochondrial area in SN DA cells,[3]; 3days after MPTP,0.287 ± 0.006
same,mitochondrial coverage of cytoplasmic area,[3]; 3days after MPTP,23.32 ± 4.21%
same,mitochondrial units per cell,[3]; 3days after MPTP,29 ± 3
same,increase in ROS production in SN DA neurons (DHE fluorescence),[4],7.46 fold
